Assay results taken from ChEMBL document CHEMBL1157534, “Discovery of novel, potent benzamide inhibitors of 11beta-hydroxysteroid dehydrogenase type 1 (11beta-HSD1) exhibiting oral activity in an enzyme inhibition ex vivo model” (J Med Chem, 2008).

Legend:
[1] = target: T1, 11-beta-hydroxysteroid dehydrogenase 1 (Homo sapiens, UniProt P28845); experiment: Inhibition of human cloned 11beta-HSD1 by scintillation proximity assay
[2] = Inhibition of cynomolgus monkey recombinant 11beta-HSD1; set-up: species or system Macaca fascicularis
[3] = Drug level in of cynomolgus monkey mesenteric fat at 2 mg/kg, po; format: ADME, organism-based, Macaca fascicularis; set-up: dose 2 mg/kg, route oral; conditions: in vivo
How it was run: (§1)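 Cynomolgus monkeys received an oral dose of 2 or 10 mg/kg and were sacrificed 2 h postdose. Mesenteric fat was excised and compound levels were determined in adipose (ng/g) and in plasma.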

[4] = Half life in dog at 0.5, iv; format: ADME, organism-based, Canis lupus familiaris; conditions: in vivo
How it was run: (§2)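 Single iv dose of 0.5 mg/kg in rat, cynomolgus monkey or dog. This dose group was run alongside a 2.0 mg/kg oral arm. Clearance, half-life, Vdss and AUC were taken from the iv arm.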

[5] = Oral bioavailability in rat at 2.0 mg/kg; format: ADME, organism-based; conditions: in vivo
How it was run: (§3)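 Oral bioavailability came from a 2.0 mg/kg po dose compared against an iv arm. The iv dose was 0.5 mg/kg in monkey, dog and one rat group, and 0.17 mg/kg in the other rat group.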

[6] = Oral bioavailability in dog at 2.0; format: ADME, organism-based, Canis lupus familiaris; conditions: in vivo; how it was run: as §3
[7] = Volume of distribution at steady state in dog at 0.5, iv; format: ADME, organism-based, Canis lupus familiaris; conditions: in vivo, read-out: Vdss; how it was run: as §2
[8] = Volume of distribution at steady state in cynomolgus monkey at 0.5, iv; format: ADME, organism-based, Macaca fascicularis; conditions: in vivo, read-out: Vdss; how it was run: as §2
Plasma = experiment: Drug level in of cynomolgus monkey plasma at 2 mg/kg, po; format: ADME, organism-based, Macaca fascicularis; set-up: dose 2 mg/kg, route oral; conditions: in vivo; how it was run: as §1
[9] = Metabolic stability in human liver microsomes assessed as compound remaining at 1 uM after 30 mins; format: ADME, Microsome; conditions: read-out: Stability
[10] = Half life in cynomolgus monkey at 0.5, iv; format: ADME, organism-based, Macaca fascicularis; conditions: in vivo; how it was run: as §2
[11] = Half life in rat at 0.5 mg/kg, iv; format: ADME, organism-based; set-up: dose 0.5 mg/kg, route intravenous; conditions: in vivo; how it was run: as §2
[12] = target: T1, 11-beta-hydroxysteroid dehydrogenase 1; experiment: Inhibition of human recombinant 11beta-HSD1 expressed in HEK293 cells in presence of 3% human serum albumin; format: cell-based
Rattus norvegicus [13] = experiment: AUC in rat at 0.5 mg/kg, iv; format: ADME, organism-based, Plasma; set-up: dose 0.5 mg/kg, route intravenous; conditions: in vivo; how it was run: as §2
Rattus norvegicus [14] = experiment: Clearance in rat at 0.5 mg/kg, iv; format: ADME, organism-based; set-up: dose 0.5 mg/kg, route intravenous; conditions: in vivo; how it was run: as §2
[15] = target: T1, 11-beta-hydroxysteroid dehydrogenase 1; experiment: Inhibition of 11beta-HSD1 in human adipocytes; format: cell-based
Canis familiaris [16] = experiment: Clearance in dog at 0.5 mg/kg, iv; format: ADME, organism-based, Canis lupus familiaris; set-up: dose 0.5 mg/kg, route intravenous; conditions: in vivo; how it was run: as §2
[17] = target: T2, 11-beta-hydroxysteroid dehydrogenase type 2 (Homo sapiens, UniProt P80365); experiment: Inhibition of 11beta-HSD2 by scintillation proximity assay
T2 sequence (P80365 whole entry): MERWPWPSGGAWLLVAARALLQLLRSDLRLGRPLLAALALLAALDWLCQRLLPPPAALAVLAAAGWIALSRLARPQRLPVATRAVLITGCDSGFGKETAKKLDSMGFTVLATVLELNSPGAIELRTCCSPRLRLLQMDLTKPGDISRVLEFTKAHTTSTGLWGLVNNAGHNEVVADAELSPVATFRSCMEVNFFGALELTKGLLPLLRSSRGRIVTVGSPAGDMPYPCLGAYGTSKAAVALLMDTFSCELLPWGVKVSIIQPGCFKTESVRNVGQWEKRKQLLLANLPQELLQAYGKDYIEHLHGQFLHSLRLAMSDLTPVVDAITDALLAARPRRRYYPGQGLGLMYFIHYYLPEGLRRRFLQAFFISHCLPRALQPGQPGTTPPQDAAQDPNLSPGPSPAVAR

Cynomolgus monkey [18] = experiment: Ex vivo inhibition of 11beta-HSD1 in orally dosed cynomolgus monkey mesenteric fat assessed as [3H][…] production; conditions: Macaca fascicularis, oral
[19] = target: T1, 11-beta-hydroxysteroid dehydrogenase 1; experiment: Inhibition of human recombinant 11beta-HSD1 expressed in HEK293 cells; format: cell-based
[20] = Drug level in of cynomolgus monkey mesenteric fat at 10 mg/kg, po; format: ADME, organism-based, Macaca fascicularis; set-up: dose 10 mg/kg, route oral; conditions: in vivo; how it was run: as §1
Cynomolgus monkey [21] = experiment: AUC in cynomolgus monkey at 0.5, iv; format: ADME, organism-based, Macaca fascicularis, Plasma; conditions: in vivo; how it was run: as §2
[22] = Metabolic stability in rat liver microsomes assessed as compound remaining at 1 uM after 30 mins; format: ADME, Microsome; conditions: read-out: Stability
Cynomolgus monkey [23] = experiment: Clearance in cynomolgus monkey at 0.5 mg/kg, iv; format: ADME, organism-based, Macaca fascicularis; set-up: dose 0.5 mg/kg, route intravenous; conditions: in vivo; how it was run: as §2
[24] = Volume of distribution at steady state in rat at 0.5 mg/kg, iv; format: ADME, organism-based; set-up: dose 0.5 mg/kg, route intravenous; conditions: in vivo, read-out: Vdss; how it was run: as §2
Canis familiaris [25] = experiment: AUC in dog at 0.5, iv; format: ADME, organism-based, Canis lupus familiaris, Plasma; conditions: in vivo; how it was run: as §2
[26] = Oral bioavailability in cynomolgus monkey at 2.0; format: ADME, organism-based, Macaca fascicularis; conditions: in vivo; how it was run: as §3
[27] = Clearance in rat; format: ADME, organism-based; conditions: in vivo
[28] = Volume of distribution at steady state in rat at 0.17 mg/kg, iv; format: ADME, organism-based; set-up: dose 0.17 mg/kg, route intravenous; conditions: in vivo, read-out: Vdss
How it was run: (§4)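 Rats were given a single iv dose of 0.17 mg/kg, with a parallel 2.0 mg/kg oral arm. Clearance, half-life, Vdss and AUC were derived from the iv data.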

[29] = Half life in rat at 0.17 mg/kg, iv; format: ADME, organism-based; set-up: dose 0.17 mg/kg, route intravenous; conditions: in vivo; how it was run: as §4
Rattus norvegicus [30] = experiment: AUC in rat at 0.17 mg/kg, iv; format: ADME, organism-based, Plasma; set-up: dose 0.17 mg/kg, route intravenous; conditions: in vivo; how it was run: as §4
Rattus norvegicus [31] = experiment: Clearance in rat at 0.17 mg/kg, iv; format: ADME, organism-based; set-up: dose 0.17 mg/kg, route intravenous; conditions: in vivo; how it was run: as §4

T1 sequence (P28845 whole entry): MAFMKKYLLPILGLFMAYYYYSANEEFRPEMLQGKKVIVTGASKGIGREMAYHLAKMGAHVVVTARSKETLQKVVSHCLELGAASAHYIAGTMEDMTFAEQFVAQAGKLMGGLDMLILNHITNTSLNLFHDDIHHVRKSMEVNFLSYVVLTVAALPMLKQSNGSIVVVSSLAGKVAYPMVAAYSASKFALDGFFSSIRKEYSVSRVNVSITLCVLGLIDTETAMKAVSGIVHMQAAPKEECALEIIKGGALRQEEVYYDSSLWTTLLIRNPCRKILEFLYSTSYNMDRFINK

Row | Compound | IC50 [1] [nM] | remaining at 0.5 h, 1 µM [9] [%] | IC50 [12] [nM] | IC50 [15] [nM] | IC50 [17] [nM] | IC50 [19] [nM] | remaining at 0.5 h, 1 µM [22] [%] | other results
1 | CCN(C(=O)c1ccc([C@](C)(O)C(F)(F)F)cc1)C1CCCCC1 | 1.3 | 5 | 25 | – | – | 1.3 | < 5 | clearance [27]: 51.7 mL/min/kg
2 | C[C@](O)(c1ccc(C(=O)N(C2CCCCC2)C2CC2)cc1)C(F)(F)F | 0.8 | 81 | 38 | – | > 10000 | 2.4 | < 5 | –
3 | C[C@](O)(c1ccc(C(=O)N(C2CC2)[C@H]2CC[C@H](c3ccccc3)CC2)cc1)C(F)(F)F | 1.3 | > 90 | 155 | 9.8 | > 10000 | 16 | > 90 | –
4 | C[C@](O)(c1ccc(C(=O)N(C2CC2)[C@H]2CC[C@@H](c3ccccc3)CC2)cc1)C(F)(F)F | 6.1 | 9 | 123 | – | > 10000 | 18 | < 5 | –
5 | C[C@](O)(c1ccc(C(=O)N(C2CC2)[C@H]2CC[C@H](F)CC2)cc1)C(F)(F)F | 6.6 | 81 | 140 | 4.1 | > 10000 | – | 16 | –
6 | C[C@H]1CCCCN1S(=O)(=O)c1ccc(C(C)(O)C(F)(F)F)cc1 (stereo partly drawn) | – | – | – | – | – | 2.1 | – | –
7 | C[C@](O)(c1ccc(C(=O)N(C2CC2)[C@H]2CC[C@H](c3ccc(C#N)cc3)CC2)cc1)C(F)(F)F | 0.7 | > 90 | 161 | 3.4 | > 10000 | 12 | > 90 | bioavailability [5]: 29%; Vd [28]: 2.5 L/kg; half-life [29]: 15.7 h; AUC (Rattus norvegicus [30]): 1590 ng·h/mL; CL (Rattus norvegicus [31]): 1.83 mL/min/kg
8 | C[C@](O)(c1ccc(C(=O)N(C2CC2)[C@H]2CC[C@H](CCC#N)CC2)cc1)C(F)(F)F | 0.7 | > 90 | 11 | 0.2 | > 10000 | 1.3 | 42 | bioavailability [5]: 83%; Vd [28]: 0.91 L/kg; half-life [29]: 0.5 h; AUC (Rattus norvegicus [30]): 393 ng·h/mL; CL (Rattus norvegicus [31]): 21.3 mL/min/kg

Continued by falling IC50 [1], values first:

Row | IC50 [1] [nM] | remaining at 0.5 h, 1 µM [9] [%] | IC50 [12] [nM] | IC50 [15] [nM] | IC50 [17] [nM] | IC50 [19] [nM] | remaining at 0.5 h, 1 µM [22] [%] | Compound | other results
9 | 9 | 23 | 849 | – | – | 38 | < 5 | CC(O)(c1ccc(C(=O)N(CC2CC2)C2CCCCC2)cc1)C(F)(F)F (racemic) | –
10 | 2.6 | 17 | 163 | – | – | 24 | < 5 | C[C@](O)(c1ccc(C(=O)N(CC(F)(F)F)C2CCCCC2)cc1)C(F)(F)F | –
11 | 1.4 | > 90 | 124 | 3 | > 10000 | 5.8 | 51 | C[C@](O)(c1ccc(C(=O)N(C2CC2)[C@H]2CC[C@H](c3cccnc3)CC2)cc1)C(F)(F)F | IC50 [2]: 39 nM; Drug uptake [3]: 1211 ng/mL; half-life [4]: 9.3 h; bioavailability [5]: 72%; bioavailability [6]: 4%; Vd [7]: 3.5 L/kg; Vd [8]: 8.1 L/kg; Drug uptake (Plasma): 604 ng/mL; half-life [10]: 11.2 h; half-life [11]: 4.5 h; AUC (Rattus norvegicus [13]): 481 ng·h/mL; CL (Rattus norvegicus [14]): 17 mL/min/kg; CL (Canis familiaris [16]): 10 mL/min/kg; ED50 (Cynomolgus monkey [18]): 2 mg/kg; Drug uptake [20]: 2890 ng/g; AUC (Cynomolgus monkey [21]): 1010 ng·h/mL; CL (Cynomolgus monkey [23]): 8.3 mL/min/kg; Vd [24]: 6.7 L/kg; AUC (Canis familiaris [25]): 915 ng·h/mL; bioavailability [26]: 64%
